Test results: ChEMBL document CHEMBL1147804, “3,4-Fused cyclohexyl sulfones as gamma-secretase inhibitors” (Bioorg Med Chem Lett, 2006)
pEC50, pIC50: −log10 of the molar value.

Columns and labels:
Mus musculus [1] = experiment: Plasma concentration for reduction of DEA-extractable brain beta amyloid in orally dosed APP-YAC mouse after 4 hrs relative to control; format: ADME, organism-based
Outline: (§1)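 APP-YAC transgenic mice were dosed orally with a dose-response titration, with vehicle and a positive-control γ-secretase inhibitor as references. At 4 h post-dose, DEA-extractable brain Aβ was measured alongside plasma and brain drug levels. EC50 is the plasma or brain concentration giving a 50% cut in brain Aβ. ED50 is the oral dose reaching those levels.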

Mus musculus [2] = experiment: Reduction of DEA-extractable brain beta amyloid in orally dosed APP-YAC mouse after 4 hrs; format: ADME, organism-based; details: po; outline: as §1
Mus musculus [3] = experiment: Brain concentration for reduction of DEA-extractable brain beta amyloid in orally dosed APP-YAC mouse after 4 hrs relative to control; format: ADME, organism-based; outline: as §1
Gamma-secretase = experiment: Inhibition of gamma secretase; format: protein-complex assay, Homo sapiens
[4] = Brain to plasma ratio for reduction of DEA-extractable brain beta amyloid in orally dosed APP-YAC mouse after 4 hrs; format: ADME, organism-based; details: po
[5] = Stability assessed as liver microsomal turnover in rat at 1 uM; format: ADME, Microsome; details: liver microsomes, read-out: Stability
Outline: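 Compound at 1 μM was incubated with rat liver microsomal protein (5 mg/mL) plus NADPH at 37 °C for 20 min. Percentage of parent remaining was quantified by LC–MS.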

[6] = Bioavailability in rat; format: ADME, organism-based; details: in vivo
[7] = Half life in rat; format: ADME, organism-based; details: in vivo

SMILES | pIC50 (Gamma-secretase) | metabolised at 1 µM [5] | other results
CCC1C[C@@H]2C[C@](c3cc(F)ccc3F)(S(=O)(=O)c3ccc(Cl)cc3)CC[C@@H]2CS1(=O)=O (single isomer, unassigned) | 9.12 | 15% | pEC50 (Mus musculus [1]): 6.12; ED50 (Mus musculus [2]): 3.9 mg/kg; pEC50 (Mus musculus [3]): 6.49; Kp at 4 h [4]: 0.41
CCC1C[C@@H]2C[C@](c3cc(F)ccc3F)(S(=O)(=O)c3ccc(Cl)cc3)CC[C@@H]2NS1(=O)=O (single isomer, unassigned) | 10.22 | 7% | pEC50 (Mus musculus [1]): 6.42; ED50 (Mus musculus [2]): 2.8 mg/kg; pEC50 (Mus musculus [3]): 7.06; Kp at 4 h [4]: 0.18
O=S1(=O)NC[C@@H]2C[C@](c3cc(F)ccc3F)(S(=O)(=O)c3ccc(Cl)cc3)CC[C@@H]2N1 (racemic) | 8.21 | 9% | 
O=S1(=O)N[C@H]2CC[C@@](c3cc(F)ccc3F)(S(=O)(=O)c3ccc(Cl)cc3)C[C@H]2CN1C1CCC1 (racemic) | 9.59 | 68% | 
CS(=O)(=O)NCC1CCCC(c2cc(F)ccc2F)(S(=O)(=O)c2ccc(Cl)cc2)C1 (stereo not drawn) |  |  | bioavailability [6]: 31%; half-life [7]: 1.1 h
CC1C[C@@H]2C[C@](c3cc(F)ccc3F)(S(=O)(=O)c3ccc(Cl)cc3)CC[C@@H]2NS1(=O)=O (single isomer, unassigned) | 10.10 | 20% | 
O=S1(=O)N[C@H]2CC[C@@](c3cc(F)ccc3F)(S(=O)(=O)c3ccc(Cl)cc3)C[C@H]2CN1C1CC1 (racemic) | 9.72 | 14% | 
O=S1(=O)NC[C@@H]2C[C@](c3cc(F)ccc3F)(S(=O)(=O)c3ccc(Cl)cc3)CC[C@@H]2N1C1CC1 (racemic) | 10.40 |  | pEC50 (Mus musculus [1]): 6.98; ED50 (Mus musculus [2]): 11.4 mg/kg; pEC50 (Mus musculus [3]): 7.70; Kp at 4 h [4]: 0.16
CCCC1C[C@@H]2C[C@](c3cc(F)ccc3F)(S(=O)(=O)c3ccc(Cl)cc3)CC[C@@H]2NS1(=O)=O (single isomer, unassigned) | 9.62 | 32% | 

Second part, led by results:

pIC50 (Gamma-secretase) | metabolised at 1 µM [5] | SMILES | other results
9.40 | 46% | CCN1C[C@@H]2C[C@](c3cc(F)ccc3F)(S(=O)(=O)c3ccc(Cl)cc3)CC[C@@H]2NS1(=O)=O (racemic) | 
8.86 | 15% | CC(C)(C)N1C[C@@H]2C[C@](c3cc(F)ccc3F)(S(=O)(=O)c3ccc(Cl)cc3)CC[C@@H]2NS1(=O)=O (racemic) | 
8.93 | 63% | CCCN1C[C@@H]2C[C@](c3cc(F)ccc3F)(S(=O)(=O)c3ccc(Cl)cc3)CC[C@@H]2NS1(=O)=O (racemic) | 
9.05 | 17% | CN1C[C@@H]2C[C@](c3cc(F)ccc3F)(S(=O)(=O)c3ccc(Cl)cc3)CC[C@@H]2NS1(=O)=O (racemic) | 
9.39 |  | CC(C)N1C[C@@H]2C[C@](c3cc(F)ccc3F)(S(=O)(=O)c3ccc(Cl)cc3)CC[C@@H]2NS1(=O)=O (racemic) | 
